According to ChEMBL document CHEMBL1143266, “Synthesis of spiro[chroman-2,4'-piperidin]-4-one derivatives as acetyl-CoA carboxylase inhibitors” (Bioorg Med Chem Lett, 2009):

Legend:
Rattus norvegicus [1] = species on record: Rattus norvegicus; test: Inhibition of acetyl-CoA carboxylase in rat skeletal muscle by HPLC at 10 uM; type: tissue-based; conditions: Muscle tissue
In short: (§1)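 Biotinylated enzyme bound on a streptavidin column, eluted with 5 mM biotin, and protein quantified by Bradford. Buffer was 50 mM HEPES pH 7.5, 20 mM MgCl₂, 10 mM tripotassium citrate, 0.075% BSA, 2 mM ATP, 1 mM acetyl-CoA and 17.6 mM NaHCO₃, stopped with 10% perchloric acid. HPLC read-out measured acetyl-CoA loss and/or malonyl-CoA formation.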

[2] = Inhibition of acetyl-CoA carboxylase in rat skeletal muscle by HPLC; type: tissue-based, Muscle tissue
Mus musculus = test: Reduction in respiratory quotient in ip dosed C57BL/6J mouse administered once a day for 8 days measured after 24 hrs of day 7 acclimatization in presence of high carbohydrate; type: functional, organism-based
In short: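 C57BL/6J mice aged 7–8 weeks on normal chow (carbohydrate 64%, fat 7%, protein 20%), n = 8 per group, got vehicle or 30 or 60 mg/kg ip once daily for 8 days. After 24 h cage acclimatization from day 7, O₂ consumption and CO₂ production were recorded immediately post-dose. The first 30 min were excluded, and RQ was averaged over the initial 8 h and compared by Student's t test.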

[3] = Membrane permeability at pH 6.8 by PAMPA; type: ADME; conditions: read-out: permeability
[4] = (§2) Inhibition of acetyl-CoA carboxylase in rat skeletal muscle by HPLC at 1 uM/L; type: tissue-based, Muscle tissue; in short: as §1
Rattus norvegicus [5] = species on record: Rattus norvegicus; test: as §2; type: tissue-based; conditions: Muscle tissue; in short: as §1
Rattus norvegicus [6] = species on record: Rattus norvegicus; test: Inhibition of acetyl-CoA carboxylase in rat skeletal muscle by HPLC at 5 uM; type: tissue-based; conditions: Muscle tissue; in short: as §1

SMILES | inhibition (Rattus norvegicus [1]) | IC50 [2] | further results
O=C1CC2(CCN(C(=O)c3cc(-c4ccccc4)nc(-c4ccccc4)c3)CC2)Oc2ccc(N3CCCC3=O)cc21 | > 90% | 14 nM | Activity (Mus musculus): Dose-dependent effect; Papp [3]: 26.8 ×10⁻⁶ cm/s
O=C1CC2(CCN(C(=O)c3cc(-c4ccccc4)nc(-c4ccccc4)c3)CC2)Oc2cc(N3CCCC3)ccc21 | > 90% | 61 nM | –
O=C1CC2(CCN(C(=O)N3c4ccccc4Oc4ccccc43)CC2)Oc2ccc(N3CCCC3=O)cc21 | – | – | IC50 [4]: 236 nM
CN1CCN(c2ccc3c(c2)OC2(CCN(C(=O)c4cc(-c5ccccc5)nc(-c5ccccc5)c4)CC2)CC3=O)CC1 | > 90% | 27 nM | –
Cc1cc2c(cc1N1CCOCC1)C(=O)CC1(CCN(C(=O)c3cc(-c4ccccc4)nc(-c4ccccc4)c3)CC1)O2 | > 90% | 2 nM | –
O=C1CC2(CCN(C(=O)N3c4ccccc4Sc4ccccc43)CC2)Oc2ccc(N3CCOCC3)cc21 | 64% | – | –
O=C1CC2(CCN(C(=O)c3cc(-c4ccccc4)nc(-c4ccccc4)c3)CC2)Oc2ccc(N3CCOCC3)cc21 | > 90% | 6 nM | –
CCCC(=O)Nc1ccc2c(c1)C(=O)CC1(CCN(C(=O)c3cc(-c4ccccc4)nc(-c4ccccc4)c3)CC1)O2 | > 90% | 6 nM | –
CCCC(=O)Nc1ccc2c(c1)C(=O)CC1(CCN(C(=O)N3c4ccccc4Oc4ccccc43)CC1)O2 | – | – | IC50 [4]: 101 nM
CCCC(=O)Nc1ccc2c(c1)C(=O)CC1(CCN(C(=O)N3c4ccccc4Sc4ccccc43)CC1)O2 | 48% | – | –
COc1cc(C(=O)N2CCC3(CC2)CC(=O)c2cc(Nc4ccnn4C)ccc2O3)nc2c(OC)cccc12 | – | – | inhibition (Rattus norvegicus [5]): 100%
CCCC(=O)Nc1ccc2c(c1)C(=O)CC1(CCN(C(=O)N3c4ccccc4CCc4ccccc43)CC1)O2 | 4% | – | –
O=C1CC2(CCN(C(=O)c3cc(-c4ccccc4)nc(-c4ccccc4)c3)CC2)Oc2cc(N3CCCCC3)ccc21 | > 90% | 36 nM | –
O=C1CC2(CCN(C(=O)N3c4ccccc4Sc4ccccc43)CC2)Oc2ccccc21 | 16% | – | –
CCCC(=O)N(C)c1ccc2c(c1)C(=O)C(C)(C)C1(CCN(C(=O)c3cc(-c4ccccc4)nc(-c4ccccc4)c3)CC1)O2 | 83% | – | –
O=C1CC2(CCN(C(=O)N3c4ccccc4Oc4ccccc43)CC2)Oc2cc(N3CCOCC3)ccc21 | – | – | IC50 [4]: 208 nM
CC1(C)C(=O)c2ccccc2OC12CCN(C(=O)c1cc(-c3ccccc3)nc(-c3ccccc3)c1)CC2 | 44% | – | –
CC1COCC(C)N1c1ccc2c(c1)OC1(CCN(C(=O)c3cc(-c4ccccc4)nc(-c4ccccc4)c3)CC1)CC2=O (centres undefined) | > 90% | 59 nM | –
O=C1CC2(CCN(C(=O)c3cc(-c4ccccc4)nc(-c4ccccc4)c3)CC2)Oc2cc(N3CCOCC3)ccc21 | > 90% | 26 nM | –
CC(=O)N[C@H](C)C#Cc1ccc2c(c1)C(=O)CC1(CCN(C(=O)c3cc(-c4ccccc4)nc(-c4ccccc4)c3)CC1)O2 | > 90% | 61 nM | –
O=C1CC2(CCN(C(=O)N3c4ccccc4CCc4ccccc43)CC2)Oc2ccc(N3CCOCC3)cc21 | 7% | – | –
O=C1CC2(CCN(C(=O)N3c4ccccc4Oc4ccccc43)CC2)Oc2ccccc21 | – | – | inhibition (Rattus norvegicus [6]): 51%
COc1cc(C(=O)N2CCC3(CC2)CC(=O)c2cc(-c4nc[nH]n4)ccc2O3)nc2c(OC)cccc12 | – | – | inhibition (Rattus norvegicus [5]): 100%
O=C(c1c2ccccc2cc2ccccc12)N1CCC(N2CCC[C@@H](C(=O)N3CCOCC3)C2)CC1 | > 90% | – | –
O=C1CC2(CCN(C(=O)c3cc(-c4ccccc4)nc(-c4ccccc4)c3)CC2)Oc2ccccc21 | > 90% | 1200 nM | –
O=C1CC2(CCN(C(=O)N3c4ccccc4Oc4ccccc43)CC2)Oc2ccc(N3CCOCC3)cc21 | – | – | IC50 [4]: 99 nM
